Source: PubChem (Sanford-Burnham Center for Chemical Genomics)
Sampled rows, rich in hits. Any-hit rate of the full collection: about 2.3%.
LMPTP inh = LMPTP phosphatase inhibitors, primary screen, biochemical, fluorescence intensity, uHTS | Low molecular weight phosphotyrosine protein phosphatase (Homo sapiens), P24666 | recombinant LMPTP-A, OMFP fluorogenic substrate | inhibition, % at 20 µM | 360,000 compounds, 0.22% hits;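 active = compounds that cut the enzyme signal by at least half of the control window in the single-dose screen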;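 note: plate controls were DMSO wells with enzyme plus substrate for no effect and substrate without enzyme for full effect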
Target sequence (P24666 whole entry, looked up): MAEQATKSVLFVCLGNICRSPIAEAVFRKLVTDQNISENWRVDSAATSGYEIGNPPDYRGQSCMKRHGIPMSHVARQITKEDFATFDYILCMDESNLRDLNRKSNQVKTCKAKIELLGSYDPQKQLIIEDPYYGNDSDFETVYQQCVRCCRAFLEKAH
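Assay system: LMPTP-A enzyme. Input: 0.625 nM LMPTP-A final. Probe or stimulus: 400 µM OMFP. Compound dosing: single 20 µM dose. Schedule: 50 min dark incubation at room temperature. Detection: fluorescence intensity of OMFP turnover product. Read-out: percent inhibition versus substrate-only and uninhibited controls. Benchmarks: no-enzyme low control, uninhibited high control.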
Scp-1 inhibitor = Scp-1 phosphatase inhibitors, primary screen, biochemical, colorimetric, uHTS. 340,000 compounds, 0.88% hits. AID 493091, 2011. Carboxy-terminal domain RNA polymerase II polypeptide A small phosphatase 1 (Homo …. Recombinant Scp1, phosphopeptide, malachite green phosphate absorbance. inhibition, % at 20 µM;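 active = inhibition above about 50% at 20 µM, limit read from the data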;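 note: plate controls were DMSO wells with enzyme for no effect and wells lacking enzyme for full effect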
Target sequence (Q9GZU7 76-261 limits assumed): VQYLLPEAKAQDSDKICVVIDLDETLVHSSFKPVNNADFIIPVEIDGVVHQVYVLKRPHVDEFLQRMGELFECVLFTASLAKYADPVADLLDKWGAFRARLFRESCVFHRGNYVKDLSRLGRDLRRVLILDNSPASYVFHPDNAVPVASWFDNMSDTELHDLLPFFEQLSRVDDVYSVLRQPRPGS
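System: truncated SCP-1 phosphatase (76-261aa); medium: Tris acetate buffer pH 5.5 with MgCl2 and Tween-20; incubation: 45 min room-temperature reaction, 5 min colour, 30 min stabiliser; compound: single 20 µM dose, 1% DMSO; reagent: Phosphorylated 17-residue peptide substrate; read-out: % inhibition at 20 µM; technique: colorimetric free-phosphate detection, absorbance 630 nm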
DNMT1 block = human DNMT1 methyltransferase inhibitors, primary screen, biochemical, molecular beacon, fluorescence, HinP1I cleavage, uHTS; AID 588458, 2011; DNA (cytosine-5)-methyltransferase 1 (Homo sapiens), P26358; 360,000 compounds, 0.83% hits; inhibition (reported as % activation of signal), % at 10 µM; in the data active = inhibition above about 50%
Rpn11 block = Rpn11 (PSMD14) deubiquitinase inhibitors, primary screen, biochemical, fluorescence polarization, uHTS. 26S proteasome non-ATPase regulatory subunit 14 (Homo sapiens), O00487. human 26S proteasome, Ub4-pepOG fluorescence polarization; 20S core pre-blocked with epoxomicin. inhibition, % at 20 µM. 360,000 compounds, 0.59% hits;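 active = inhibition at 20 µM, scaled to each plate's controls, above about 33%, limit read from the data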
SUMO1-SIM PPI = modulators of SUMO1 protein-protein interactions, primary screen, biochemical, uHTS; AID 602429, 2012; Small ubiquitin-related modifier 1 (Homo sapiens), P63165; SUMO1 binding to a labelled peptide, TR-FRET, 1 h; 360,000 compounds, 0.33% hits; inhibition, % at 20 µM; in the data active = inhibition above about 37%
Target sequence (P63165 whole entry, looked up): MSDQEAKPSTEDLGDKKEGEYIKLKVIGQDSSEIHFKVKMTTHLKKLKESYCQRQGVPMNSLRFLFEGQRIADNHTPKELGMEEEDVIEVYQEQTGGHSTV
STEP block = STEP phosphatase inhibitors, primary screen, biochemical, fluorescence intensity, uHTS. Tyrosine-protein phosphatase non-receptor type 5 (Homo sapiens), P54829. recombinant STEP, OMFP fluorogenic substrate. inhibition, % at 20 µM. 360,000 compounds, 0.25% hits. AID 588621, 2011;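 active = inhibition at 20 µM, scaled per plate between control wells, above about 37%, limit read from the data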;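 note: 0% = DMSO with enzyme and substrate and 100% = substrate only without enzyme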
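material = STEP tyrosine phosphatase | reagent = fluorogenic phosphatase substrate OMFP at 25 µM final | doses = single compound dose of 20 µM, 1% DMSO final | schedule = 20 min reaction, room temperature, in the dark | measured by = fluorescence, 480/540 nm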
Rpn11 confirm = Rpn11 (PSMD14) deubiquitinase inhibitors, confirmation, biochemical, fluorescence polarization, single concentration; shares compounds with Rpn11 block; purified human 26S proteasome, Ub4-pepOG fluorescence polarization; proteasome pretreated with epoxomicin; inhibition, % at 20 µM; 1,900 compounds, 29% hits; AID 602318, 2012
MMP-2 counter = MMP-2 enzyme inhibition, confirmation, counter-screen for RPN11 inhibitor project, biochemical, fluorescence, single concentration; shares compounds with Rpn11 block; recombinant MMP-2, FRET peptide cleavage fluorescence; inhibition, % at 20 µM; 1,900 compounds, 4% hits;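 note: human MMP-2 activated beforehand with APMA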
Thrombin inh = bovine thrombin protease inhibition, confirmation, counter-screen for Rpn11 inhibitor project, biochemical, fluorescence polarization, single concentration; 1,900 compounds, 13% hits; inhibition, % at 20 µM; shares compounds with Rpn11 block; AID 602333, 2012; bovine thrombin cleavage of Ub4-pepOG;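 active = mean inhibition at least 40% at 20 µM, or signal 3 deviations below plate average, so some actives read negative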;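 note: plate controls were thrombin with DMSO for no effect and buffer wells lacking thrombin for full effect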
* hit, by the source's call. Cut-off read from the data, not from the text of the source, unless noted: active = inhibition above about 40%; inactive = the rest.

What do the screens show for `O=C(O)CSc1ncnc2nc[nH]c12`?
LMPTP inh: -0.7; Scp-1 inhibitor: -14.3; DNMT1 block: -0.8; Rpn11 block: 167.5*; SUMO1-SIM PPI: 1.0; STEP block: 0.2; Rpn11 confirm: 4.9; MMP-2 counter: -25.9; Thrombin inh: -0.7

What do the screens show for `CSc1ccc(/C=N/NC(=O)c2cc(O)cc(O)c2)cc1`?
LMPTP inh: 0.7; Scp-1 inhibitor: -2.6; DNMT1 block: 1.6; Rpn11 block: -8.0; SUMO1-SIM PPI: -7.5; STEP block: -1.0

How did COc1cccc2sc(Nc3nc4ccc(NC(C)=O)cc4s3)nc12 do in these assays?
LMPTP inh: 1.6; Scp-1 inhibitor: 0.0; DNMT1 block: -15.9; Rpn11 block: 41.2*; SUMO1-SIM PPI: 21.2; STEP block: -0.3; Rpn11 confirm: 25.3; MMP-2 counter: 1.6; Thrombin inh: 1.8

How did COC(=O)Cc1ccc(NC(=S)N2CCN(CCO)CC2)cc1 do in these assays?
LMPTP inh: -2.5; Scp-1 inhibitor: -10.8; DNMT1 block: 1.0; Rpn11 block: 2.7; SUMO1-SIM PPI: 1.3; STEP block: 1.0

What do the screens show for `CN(C(=O)COC(=O)c1cccc(Cl)c1)C1CCS(=O)(=O)C1` (stereo unspecified)?
LMPTP inh: -1.9; Scp-1 inhibitor: -2.2; DNMT1 block: 5.5; Rpn11 block: -1.8; SUMO1-SIM PPI: -2.8; STEP block: -2.5

How did CCN(CC)c1ccc(/C=C(\C#N)C(N)=O)cc1 do in these assays?
LMPTP inh: 3.0; Scp-1 inhibitor: 3.2; DNMT1 block: 8.6; Rpn11 block: 56.6*; SUMO1-SIM PPI: -25.8; STEP block: -0.1; Rpn11 confirm: 29.1; MMP-2 counter: -77.6; Thrombin inh: 24.7

Results for Nc1cc2nc[nH]c2cc1N ?
LMPTP inh: 15.6; Scp-1 inhibitor: 2.5; DNMT1 block: -23.4; Rpn11 block: 45.4*; SUMO1-SIM PPI: 34.1; STEP block: 19.2; Rpn11 confirm: -19.3; MMP-2 counter: 3.4; Thrombin inh: -29.2

Results for O=[N+]([O-])c1ccc(CN2CC(N3CCC(Cc4ccccc4)CC3)CS2(=O)=O)cc1 (stereo unspecified) ?
LMPTP inh: 2.4; DNMT1 block: -4.0; Rpn11 block: -9.6; SUMO1-SIM PPI: -17.8; STEP block: 1.1

Results for Cc1noc(NC(=O)c2cccc(Cl)c2Cl)c1C#N ?
LMPTP inh: 0.1; Scp-1 inhibitor: -2.2; DNMT1 block: -0.7; Rpn11 block: 2.4; SUMO1-SIM PPI: 1.4; STEP block: -1.3

What do the screens show for `COc1ccc(NC(=O)C2CCN(S(=O)(=O)c3cccc4cccnc34)CC2)cc1`?
LMPTP inh: -0.1; Scp-1 inhibitor: -6.1; DNMT1 block: -5.7; Rpn11 block: 2.0; SUMO1-SIM PPI: 5.0; STEP block: -0.9

What do the screens show for `CCOC(=O)c1ccc(NNC(=O)CC)c([N+](=O)[O-])c1`?
LMPTP inh: 0.9; Scp-1 inhibitor: -1.3; DNMT1 block: 4.5; Rpn11 block: -4.7; SUMO1-SIM PPI: -17.3; STEP block: 1.3

Results for Cc1ccc(N(Cc2ccccc2)C(=O)c2cc(S(=O)(=O)N3CCOCC3)ccc2F)cc1 ?
LMPTP inh: 1.0; Scp-1 inhibitor: -12.6; DNMT1 block: 1.5; Rpn11 block: 45.6*; SUMO1-SIM PPI: -1.5; STEP block: 2.4; Rpn11 confirm: 8.9; MMP-2 counter: -18.7; Thrombin inh: -1.0

What do the screens show for `CN1CCN(S(=O)(=O)c2cccc(C(=O)Oc3ccc(C(C)(C)C)cc3)c2)CC1`?
LMPTP inh: -3.6; Scp-1 inhibitor: -0.4; DNMT1 block: 0.7; Rpn11 block: 0.8; SUMO1-SIM PPI: -0.2; STEP block: -0.4

What do the screens show for `CCCC(=O)NC(c1ccco1)c1cc(Cl)c2cccnc2c1O` (stereo unspecified)?
LMPTP inh: 2.3; Scp-1 inhibitor: -1.9; DNMT1 block: -1.2; Rpn11 block: 42.0*; SUMO1-SIM PPI: -6.3; STEP block: 2.3; Rpn11 confirm: 11.5; MMP-2 counter: 16.5; Thrombin inh: 0.7

How did Nc1nnc(SCc2nc3scc(-c4ccccc4)c3c(=O)[nH]2)s1 do in these assays?
LMPTP inh: 0.2; Scp-1 inhibitor: -9.0; DNMT1 block: -0.1; Rpn11 block: 70.0*; SUMO1-SIM PPI: 2.5; STEP block: 0.4; Rpn11 confirm: 69.9*; MMP-2 counter: -0.1; Thrombin inh: 60.2*

What do the screens show for `O=c1cc(-c2ccc(O)cc2)oc2c1ccc1ccccc12`?
LMPTP inh: 54.1*; Scp-1 inhibitor: 15.1; DNMT1 block: 32.9; Rpn11 block: 44.9*; SUMO1-SIM PPI: 90.3*; STEP block: 22.1; Rpn11 confirm: 64.3*; MMP-2 counter: -25.7; Thrombin inh: -12.7

Results for COc1cc(C2C(C#N)=C(N)Oc3cc(C)oc(=O)c32)cc(OC)c1OC (stereo unspecified) ?
LMPTP inh: -0.6; Scp-1 inhibitor: -16.9; DNMT1 block: -0.7; Rpn11 block: 1.3; SUMO1-SIM PPI: 9.6; STEP block: 0.4

What do the screens show for `COC(=O)c1c(SCC(=O)NC2CCCCC2)[nH]c2ccccc2c1=O`?
LMPTP inh: -1.0; Scp-1 inhibitor: 22.2; DNMT1 block: 40.4; Rpn11 block: 90.7*; SUMO1-SIM PPI: 20.3; STEP block: -2.5; Rpn11 confirm: 9.0; MMP-2 counter: -35.2; Thrombin inh: 6.2
